# Calls of active or inactive are those of the source. No cut-off for these calls is given here.
# Columns and labels:
# [1] = system: Mus musculus; assay: Antidiabetic activity in KK-Ay mouse assessed as reduction in fasting blood glucose level at 100 mg/kg, po for 50 days by glucose oxidase method (reference value: 13.3 +/- 2.85 mM); type: functional; conditions: time 50 day
# Outline: (§1)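 Lipogenic-diet KK-Ay mice given 50 or 100 mg/kg compound or 5 mg/kg rosiglitazone orally for 50 days, C57BL/6J as normal controls. Fasting blood glucose, glycosylated haemoglobin, AGE, insulin, HOMA-IR, cholesterol, LDL-c, TG, serum creatinine and BUN determined. Mean ± SD, 8-9 mice per group.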
# [2] = species: Mus musculus; assay: Anti-diabetic activity in high fat diet-fed C57BL/6J mouse model of obesity and diabetes assessed as decrease in microalbumin level in urine measured after 24 hrs; type: functional, organism-based
# Outline: (§2)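 Before study end, 24-h urine collected from C57BL/6J controls and KK-Ay mice (untreated, oral 50 or 100 mg/kg compound, or 5 mg/kg rosiglitazone). Volume, glucose, total protein and microalbumin measured by kits. Mean ± SD, 8-9 mice per group, vs C57BL/6J or untreated KK-Ay.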
# [3] = system: Mus musculus; assay: Antidiabetic activity in KK-Ay mouse assessed as effect on glycosylated haemoglobin level at 100 mg/kg, po for 50 days by glucose oxidase method (reference value: 8.74 +/- 1.08%); type: functional; conditions: time 50 day; outline: as §1
# [4] = system: Mus musculus; assay: Antidiabetic activity in KK-Ay mouse assessed as effect on AGE level at 100 mg/kg, […] by ELISA (Rvb 2.85 +/- 0.92 ug/ml); type: functional
# [5] = system: Mus musculus; assay: Antidiabetic activity in KK-Ay mouse assessed as effect on Triglycerides level at 100 mg/kg, […] by ELISA (reference value: 4.01 +/- 1.83 mM); type: functional
# [6] = system: Mus musculus; assay: Antidiabetic activity in KK-Ay mouse assessed as effect on insulin level at 100 mg/kg, […] by ELISA (reference value: 226 +/- 15.5 mU/l); type: functional
# [7] = system: Mus musculus; assay: Antidiabetic activity in KK-Ay mouse assessed as effect on HOMA-IR level at 100 mg/kg, […] by ELISA (reference value: 137 +/- 18.4); type: functional
# [8] = system: Mus musculus; assay: Antidiabetic activity in KK-Ay mouse assessed as effect on HOMA-IR level at 50 mg/kg, […] by ELISA (reference value: 137 +/- 18.4); type: functional
# [9] = system: Mus musculus; assay: Antidiabetic activity in KK-Ay mouse assessed as effect on BUN level at 100 mg/kg, po for 24 hrs by ELISA (reference value: 12.8 +/- 2.97 mM); type: functional
# [10] = species: Mus musculus; assay: Anti-diabetic activity in high fat diet-fed C57BL/6J mouse model of obesity and diabetes assessed as reduction in urine glucose level measured after 24 hrs; type: functional, organism-based; outline: as §2
# [11] = Acute toxicity in Kunming mouse assessed as effect on blood CRE level at 250 to 1000 mg/kg, po administered as single dose measured for 7 days; type: organism-based; conditions: in vivo, 168 h, dose 250-1000 mg/kg, time 7 day
# Outline: (§3)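 Kunming mice each received one oral dose at 250, 500, 750 or 1000 mg·kg^-1 and were closely monitored for 7 days. At the end, blood was sampled and GOT, GPT, BUN and CRE were measured […] as liver and kidney function markers.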
# [12] = system: Mus musculus; assay: Anti-diabetic activity in high fat diet-fed KK-Ay mouse model of obesity and diabetes assessed as reduction in urine glucose level at 50 to 100 mg/kg, po measured after 24 hrs; conditions: dose 50-100 mg/kg
# [13] = system: Mus musculus; assay: Antidiabetic activity in KK-Ay mouse assessed as effect on glycosylated haemoglobin level at 50 mg/kg, po for 50 days by glucose oxidase method (reference value: 8.74 +/- 1.08%); type: functional; conditions: time 50 day; outline: as §1
# [14] = system: Mus musculus; assay: Antidiabetic activity in KK-Ay mouse assessed as effect on LDL level at 100 mg/kg, po […] by ELISA (reference value: 1.11 +/- 0.24 mM); type: functional
# [15] = Effect on high fat diet-fed KK-Ay mouse model of obesity and diabetes assessed as water intake at 50 mg/kg, po (reference value: 21.2 +/- 4.17 ml/day); type: ADME, organism-based; conditions: in vivo
# Outline: (§4)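 KK-Ay mice on lipogenic diet, with C57BL/6J mice as normal controls, dosed orally at 50 or 100 mg/kg (test) or 5 mg/kg (RGZ). Food intake (g/day), water intake (mL/day) and body weight recorded before and after treatment; body weight gain calculated. Mean±SD, 8-9 mice per group.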
# [16] = system: Mus musculus; assay: Antidiabetic activity in KK-Ay mouse assessed as effect on LDL level at 50 mg/kg, po for 24 hrs by ELISA (reference value: 1.11 +/- 0.24 mM); type: functional
# [17] = Acute toxicity in Kunming mouse assessed as effect on blood GPT level at 250 to 1000 mg/kg, po administered as single dose measured for 7 days; type: organism-based; conditions: in vivo, 168 h, dose 250-1000 mg/kg, time 7 day; outline: as §3
# [18] = Effect on high fat diet-fed KK-Ay mouse model of obesity and diabetes assessed as water intake at 100 mg/kg, po (reference value: 21.2 +/- 4.17 ml/day); type: ADME, organism-based; conditions: in vivo; outline: as §4
# [19] = Cytotoxicity against human HepG2 cells after 24 hrs by MTT assay; type: cell-based
# Outline: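 HepG2 cells exposed to compound; cell growth measured; CC50 derived from the concentration–growth relationship.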
# [20] = Effect on high fat diet-fed C57BL/6J mouse model of obesity and diabetes assessed as food intake; conditions: in vivo
# [21] = system: Mus musculus; assay: Anti-diabetic activity in overnight fasted diabetic KK-Ay mouse assessed as reduction in blood glucose AUC at 50 to 100 mg/kg, po measured after 35 days by oral glucose tolerance test; type: functional, organism-based; conditions: dose 50-100 mg/kg, time 35.0 day
# Outline: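 KK-Ay mice orally treated with 50 or 100 mg/kg compound or 5 mg/kg rosiglitazone, C57BL/6J as normal controls. After 35 days of treatment, oral glucose tolerance test and insulin tolerance test run. Blood glucose plotted against time, AUC calculated. Mean ± SD, 8-9 mice per group.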
# [22] = system: L6; assay: Increase in glucose consumption in rat L6 cells after 24 hrs by glucose oxidase assay; type: functional, cell-based
# Outline: (§5)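 L6 myotubes treated with DMSO, compound or RGZ (20 μM) at the indicated concentrations for 24 h. Culture supernatants assayed for glucose consumption and lactate release; lysed cells assayed for ATP, normalized to protein. Mean ± SD of 3 independent experiments vs DMSO.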
# [23] = system: L6; assay: Induction of glycolysis in rat L6 cells assessed as increase in lactate release at 10 to 40 uM measured after 24 hrs; conditions: dose 10-40 µM
# [24] = Effect on high fat diet-fed po dosed C57BL/6J mouse model of obesity and diabetes assessed as water intake; type: organism-based; conditions: in vivo
# [25] = system: Mus musculus; assay: Antidiabetic activity in KK-Ay mouse assessed as effect on cholesterol level at 100 mg/kg, po for 24 hrs by ELISA (reference value: 7.38 +/- 1.03 mM); type: functional
# [26] = system: L6; assay: Increase in glucose consumption in rat L6 cells at 10 to 40 uM measured after 24 hrs; type: functional, cell-based; conditions: dose 10-40 µM; outline: as §5
# [27] = Acute toxicity in Kunming mouse assessed as effect on blood GOT level at 250 to 1000 mg/kg, po administered as single dose measured for 7 days; type: organism-based; conditions: in vivo, 168 h, dose 250-1000 mg/kg, time 7 day; outline: as §3
smiles,measurement,setting,value
CCCC[C@@H]1[C@H]2CCCN3CCC[C@@H](CN1S(=O)(=O)c1ccc(C(F)(F)F)cc1)[C@@H]23,Activity,[1],8.18 mM
same,Activity,[2],inactive
same,Activity,[3],6.75%
same,Activity,[4],1.13 µg/mL
same,Activity,[5],2.39 mM
same,Activity,[6],128 mU/L
same,Activity,[7],46.5
same,Activity,[8],74.3
same,Activity,[9],12.4 mM
same,Activity,[10],Active
same,Activity,[11],Non-Toxic
same,Activity,[12],Active
same,Activity,[13],7.07%
same,Activity,[14],0.82 mM
same,Activity,[15],13.8 mL/day
same,Activity,[16],1.06 mM
same,Activity,[17],Non-Toxic
same,Activity,[18],11.9 mL/day
same,CC50 at 24 h,[19],642 µM
same,Activity,[20],4.29 g/day
same,Activity,[21],Active
same,Activity,[22],Dose-Dependent Effect
same,Activity,[23],Dose-Dependent Effect
same,Activity,[24],4.38 mL/day
same,Activity,[25],5.55 mM
same,Activity,[26],Dose-Dependent Effect
same,Activity,[27],Non-Toxic

# Reference: ChEMBL document CHEMBL4818983, “Structure-activity relationship and hypoglycemic activity of tricyclic matrines with advantage of treating diabetic nephropathy” (Eur J Med Chem, 2020)
